# Experimental data published in ChEMBL document CHEMBL3120087, “3D QSAR studies based in silico screening of 4,5,6-triphenyl-1,2,3,4-tetrahydropyrimidine analogs for anti-inflammatory activity” (2014).
# Assays:
# Rattus norvegicus [1] = assay: Antiinflammatory activity in rat assessed as reduction of paw edema; type: functional
# Summary of the method: (§1)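 Albino rats of either sex (150–200 g), six per group, fasted 12 h with water only. […] Paw volume measured by plethysmometer immediately (initial) and then hourly to 4 h. Mean paw volume ± SEM reported with % inhibition of edema versus control.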
# Rattus norvegicus [2] = assay: Antiinflammatory activity in albino rat assessed as inhibition of carrageenan-induced paw edema at 20 mg/kg, po administered 1 hr prior to carrageenan challenge measured after 2 hrs relative to vehicle-treated control; type: functional; summary of the method: as §1
# Rattus norvegicus [3] = assay: Antiinflammatory activity in albino rat assessed as inhibition of carrageenan-induced paw edema at 20 mg/kg, po administered 1 hr prior to carrageenan challenge measured after 24 hrs relative to vehicle-treated control; type: functional
# Rattus norvegicus [4] = assay: Antiinflammatory activity in albino rat assessed as inhibition of carrageenan-induced paw edema at 20 mg/kg, po administered 1 hr prior to carrageenan challenge measured after 4 hrs relative to vehicle-treated control; type: functional; summary of the method: as §1
# Rattus norvegicus [5] = assay: Antiinflammatory activity in albino rat assessed as inhibition of carrageenan-induced paw edema at 20 mg/kg, po administered 1 hr prior to carrageenan challenge measured after 3 hrs relative to vehicle-treated control; type: functional; summary of the method: as §1
# Rattus norvegicus [6] = assay: Antiinflammatory activity in albino rat assessed as inhibition of carrageenan-induced paw edema at 20 mg/kg, po administered 1 hr prior to carrageenan challenge measured after 1 hr relative to vehicle-treated control; type: functional; summary of the method: as §1
# [7] = target: T1, Prostaglandin G/H synthase 1 (Ovis aries) (UniProt P05979); assay: Inhibition of ovine COX1 using TMPD as substrate at 20 uM incubated for 5 mins prior to substrate addition measured after 5 mins by colorimetry
# T1 sequence (whole entry): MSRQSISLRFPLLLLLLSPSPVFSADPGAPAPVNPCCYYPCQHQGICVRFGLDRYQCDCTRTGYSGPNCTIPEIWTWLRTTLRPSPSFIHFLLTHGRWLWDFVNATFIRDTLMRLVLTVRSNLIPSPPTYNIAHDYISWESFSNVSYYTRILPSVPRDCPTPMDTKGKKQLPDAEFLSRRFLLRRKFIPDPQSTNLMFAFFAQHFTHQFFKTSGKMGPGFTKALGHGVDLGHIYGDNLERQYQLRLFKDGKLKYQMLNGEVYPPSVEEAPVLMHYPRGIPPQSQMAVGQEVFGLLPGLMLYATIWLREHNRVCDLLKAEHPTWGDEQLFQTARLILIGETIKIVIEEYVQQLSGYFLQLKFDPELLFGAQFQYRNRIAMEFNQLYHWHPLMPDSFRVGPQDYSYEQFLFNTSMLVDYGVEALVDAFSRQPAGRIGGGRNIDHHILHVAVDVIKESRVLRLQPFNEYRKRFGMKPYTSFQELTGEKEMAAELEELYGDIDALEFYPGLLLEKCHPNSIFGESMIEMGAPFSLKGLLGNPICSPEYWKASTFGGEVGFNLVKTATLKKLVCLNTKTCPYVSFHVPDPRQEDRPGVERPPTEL
# Summary of the method: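 Colorimetric COX assay using peroxidase activity of ovine cyclooxygenase to oxidize TMPD. Assay mixture mixed and incubated at 25 °C for 5 min. Enzyme activity read as absorbance at 590 nm.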
structure (smiles),measurement,setting,value
Cc1ccc(C2=C(CC(=O)O)C(c3ccc(Cl)cc3)NC(=N)N2)cc1 (configuration not stated),log(activity),Rattus norvegicus [1],0.68
O=C(O)CC1=C(c2ccc(Cl)cc2)N=C(S)NC1c1cccnc1 (configuration not stated),log(activity),Rattus norvegicus [1],0.35
O=C(O)CC1=C(c2ccccc2)N=C(S)NC1c1cccs1 (configuration not stated),log(activity),Rattus norvegicus [1],0.64
COc1ccc(C2NC(=N)NC(c3ccc(S(C)(=O)=O)cc3)=C2c2ccccc2)cc1OC (configuration not stated),inhibition in vivo at 20 mg/kg,Rattus norvegicus [2],18.6%
same,inhibition in vivo at 20 mg/kg,Rattus norvegicus [3],3.9%
same,inhibition in vivo at 20 mg/kg,Rattus norvegicus [4],11.3%
same,inhibition in vivo at 20 mg/kg,Rattus norvegicus [5],37.1%
same,inhibition in vivo at 20 mg/kg,Rattus norvegicus [6],24.8%
COc1ccc(C2NC(=N)NC(c3ccc(C)cc3)=C2CC(=O)O)cc1 (configuration not stated),log(activity),Rattus norvegicus [1],0.88
O=C(O)CC1=C(c2ccc(Cl)cc2)N=C(S)NC1c1ccccc1 (configuration not stated),log(activity),Rattus norvegicus [1],0.65
O=C(O)CC1=C(c2ccc(Cl)cc2)N=C(S)NC1c1cccs1 (configuration not stated),log(activity),Rattus norvegicus [1],0.54
Cc1ccc(-c2cc(C(F)(F)F)nn2-c2ccc(S(N)(=O)=O)cc2)cc1 [CELECOXIB],inhibition in vivo at 20 mg/kg,Rattus norvegicus [2],41.9%
same,inhibition in vivo at 20 mg/kg,Rattus norvegicus [3],6.49%
same,inhibition in vivo at 20 mg/kg,Rattus norvegicus [4],17.9%
same,inhibition in vivo at 20 mg/kg,Rattus norvegicus [5],32.5%
same,inhibition in vivo at 20 mg/kg,Rattus norvegicus [6],48.2%
Cc1ccc(C2=C(CC(=O)O)C(c3cccnc3)NC(S)=N2)cc1 (configuration not stated),log(activity),Rattus norvegicus [1],0.11
CN(C)c1ccc(C2NC(=O)NC(c3ccc(S(C)(=O)=O)cc3)=C2c2ccccc2)cc1 (configuration not stated),inhibition in vivo at 20 mg/kg,Rattus norvegicus [2],41.4%
same,inhibition in vivo at 20 mg/kg,Rattus norvegicus [4],9.52%
same,inhibition,[7],2.36%
same,inhibition in vivo at 20 mg/kg,Rattus norvegicus [5],26.9%
same,inhibition in vivo at 20 mg/kg,Rattus norvegicus [6],46.9%
N=C1NC(c2ccc(Cl)cc2)=C(CC(=O)O)C(c2cccnc2)N1 (configuration not stated),log(activity),Rattus norvegicus [1],0.54
COc1ccc(OC)c(C2NC(=O)NC(c3ccc(Cl)cc3)=C2c2ccc(S(N)(=O)=O)cc2)c1 (configuration not stated),inhibition in vivo at 20 mg/kg,Rattus norvegicus [2],28.1%
same,inhibition in vivo at 20 mg/kg,Rattus norvegicus [4],14.3%
same,inhibition in vivo at 20 mg/kg,Rattus norvegicus [5],24.4%
same,inhibition in vivo at 20 mg/kg,Rattus norvegicus [6],18%
N=C1NC(c2ccccc2)=C(CC(=O)O)C(c2ccco2)N1 (configuration not stated),log(activity),Rattus norvegicus [1],0.55
N=C1NC(c2ccc(Cl)cc2)=C(CC(=O)O)C(c2ccccc2)N1 (configuration not stated),log(activity),Rattus norvegicus [1],0.78
Cc1ccc(C2=C(CC(=O)O)C(c3ccccc3)NC(=N)N2)cc1 (configuration not stated),log(activity),Rattus norvegicus [1],0.82
CN(C)c1ccc(C2NC(=O)NC(c3ccc(Cl)cc3)=C2c2ccc(S(C)(=O)=O)cc2)cc1 (configuration not stated),inhibition in vivo at 20 mg/kg,Rattus norvegicus [2],27.6%
same,inhibition in vivo at 20 mg/kg,Rattus norvegicus [4],16.1%
same,inhibition in vivo at 20 mg/kg,Rattus norvegicus [5],28.9%
same,inhibition in vivo at 20 mg/kg,Rattus norvegicus [6],18%
O=C(O)CC1=C(c2ccccc2)N=C(S)NC1c1cccnc1 (configuration not stated),log(activity),Rattus norvegicus [1],0.46
COc1ccc(OC)c(C2NC(=N)NC(c3ccc(S(C)(=O)=O)cc3)=C2c2ccccc2)c1 (configuration not stated),inhibition in vivo at 20 mg/kg,Rattus norvegicus [2],24.3%
same,inhibition in vivo at 20 mg/kg,Rattus norvegicus [4],10.7%
same,inhibition in vivo at 20 mg/kg,Rattus norvegicus [5],20.3%
same,inhibition in vivo at 20 mg/kg,Rattus norvegicus [6],25.2%
COc1ccc(C2NC(=N)NC(c3ccccc3)=C2CC(=O)O)cc1 (configuration not stated),log(activity),Rattus norvegicus [1],0.82
CS(=O)(=O)c1ccc(C2=C(c3ccccc3)C(c3ccccc3)NC(=S)N2)cc1 (configuration not stated),inhibition in vivo at 20 mg/kg,Rattus norvegicus [2],30.9%
same,inhibition in vivo at 20 mg/kg,Rattus norvegicus [4],18.4%
same,inhibition in vivo at 20 mg/kg,Rattus norvegicus [5],43.1%
same,inhibition in vivo at 20 mg/kg,Rattus norvegicus [6],46.9%
N=C1NC(c2ccccc2)=C(CC(=O)O)C(c2cccnc2)N1 (configuration not stated),log(activity),Rattus norvegicus [1],0.3
O=C(O)CC1=C(c2ccccc2)N=C(S)NC1c1ccc(Cl)cc1 (configuration not stated),log(activity),Rattus norvegicus [1],0.88
COc1ccc(C2NC(=O)NC(c3ccc(S(C)(=O)=O)cc3)=C2c2ccccc2)c(OC)c1 (configuration not stated),inhibition in vivo at 20 mg/kg,Rattus norvegicus [2],28.1%
same,inhibition in vivo at 20 mg/kg,Rattus norvegicus [5],39.1%
same,inhibition in vivo at 20 mg/kg,Rattus norvegicus [6],21.6%
N=C1NC(c2ccc(Cl)cc2)=C(CC(=O)O)C(c2ccco2)N1 (configuration not stated),log(activity),Rattus norvegicus [1],0.56
N=C1NC(c2ccccc2)=C(CC(=O)O)C(c2ccc(Cl)cc2)N1 (configuration not stated),log(activity),Rattus norvegicus [1],0.64
COc1ccc(C2NC(=S)NC(c3ccc(S(C)(=O)=O)cc3)=C2c2ccccc2)c(OC)c1 (configuration not stated),inhibition in vivo at 20 mg/kg,Rattus norvegicus [2],26.7%
same,inhibition in vivo at 20 mg/kg,Rattus norvegicus [5],10.2%
same,inhibition in vivo at 20 mg/kg,Rattus norvegicus [6],15.3%
O=C(O)CC1=C(c2ccccc2)N=C(S)NC1c1ccco1 (configuration not stated),log(activity),Rattus norvegicus [1],0.57
N=C1NC(c2ccccc2)=C(CC(=O)O)C(c2cccs2)N1 (configuration not stated),log(activity),Rattus norvegicus [1],0.51
COc1ccc(C2NC(=N)NC(c3ccc(Cl)cc3)=C2CC(=O)O)cc1 (configuration not stated),log(activity),Rattus norvegicus [1],0.92
O=C(O)CC1=C(c2ccc(Cl)cc2)N=C(S)NC1c1ccco1 (configuration not stated),log(activity),Rattus norvegicus [1],0.24
COc1ccc(OC)c(C2NC(=O)NC(c3ccc(S(C)(=O)=O)cc3)=C2c2ccccc2)c1 (configuration not stated),inhibition in vivo at 20 mg/kg,Rattus norvegicus [2],19.1%
same,inhibition in vivo at 20 mg/kg,Rattus norvegicus [4],17.3%
same,inhibition in vivo at 20 mg/kg,Rattus norvegicus [5],24.4%
same,inhibition in vivo at 20 mg/kg,Rattus norvegicus [6],35.6%
Cc1ccc(C2=C(CC(=O)O)C(c3ccco3)NC(S)=N2)cc1 (configuration not stated),log(activity),Rattus norvegicus [1],0.31
N=C1NC(c2ccc(Cl)cc2)=C(CC(=O)O)C(c2cccs2)N1 (configuration not stated),log(activity),Rattus norvegicus [1],0.64
N=C1NC(c2ccc(Cl)cc2)=C(CC(=O)O)C(c2ccc(Cl)cc2)N1 (configuration not stated),log(activity),Rattus norvegicus [1],0.74
COc1ccc(C2NC(S)=NC(c3ccc(C)cc3)=C2CC(=O)O)cc1 (configuration not stated),log(activity),Rattus norvegicus [1],0.96
Cc1ccc(C2=C(CC(=O)O)C(c3ccc(Cl)cc3)NC(S)=N2)cc1 (configuration not stated),log(activity),Rattus norvegicus [1],0.72
Cc1ccc(C2=C(CC(=O)O)C(c3ccccc3)NC(S)=N2)cc1 (configuration not stated),log(activity),Rattus norvegicus [1],0.82
Cc1ccc(C2=C(CC(=O)O)C(c3cccs3)NC(=N)N2)cc1 (configuration not stated),log(activity),Rattus norvegicus [1],0.64
COc1ccc(C2NC(S)=NC(c3ccccc3)=C2CC(=O)O)cc1 (configuration not stated),log(activity),Rattus norvegicus [1],0.92
Cc1ccc(C2=C(CC(=O)O)C(c3cccnc3)NC(=N)N2)cc1 (configuration not stated),log(activity),Rattus norvegicus [1],0.58
N=C1NC(c2ccccc2)=C(CC(=O)O)C(c2ccccc2)N1 (configuration not stated),log(activity),Rattus norvegicus [1],0.64
Cc1ccc(C2=C(CC(=O)O)C(c3ccco3)NC(=N)N2)cc1 (configuration not stated),log(activity),Rattus norvegicus [1],0.54
O=C(O)CC1=C(c2ccc(Cl)cc2)N=C(S)NC1c1ccc(Cl)cc1 (configuration not stated),log(activity),Rattus norvegicus [1],0.82
Cc1ccc(C2=C(CC(=O)O)C(c3cccs3)NC(S)=N2)cc1 (configuration not stated),log(activity),Rattus norvegicus [1],0.28
COc1ccc(C2NC(=N)NC(c3ccc(Cl)cc3)=C2c2ccc(S(C)(=O)=O)cc2)cc1 (configuration not stated),inhibition in vivo at 20 mg/kg,Rattus norvegicus [2],20.5%
same,inhibition in vivo at 20 mg/kg,Rattus norvegicus [3],15.6%
same,inhibition in vivo at 20 mg/kg,Rattus norvegicus [4],28.6%
same,inhibition in vivo at 20 mg/kg,Rattus norvegicus [5],43.6%
same,inhibition in vivo at 20 mg/kg,Rattus norvegicus [6],30.2%
O=C(O)CC1=C(c2ccccc2)N=C(S)NC1c1ccccc1 (configuration not stated),log(activity),Rattus norvegicus [1],0.52
COc1ccc(C2NC(S)=NC(c3ccc(Cl)cc3)=C2CC(=O)O)cc1 (configuration not stated),log(activity),Rattus norvegicus [1],1.02
